From ChEMBL document CHEMBL1144703, “Identification of novel ligands for the RNA pseudoknot that regulate -1 ribosomal frameshifting” (Bioorg Med Chem, 2008)
Values belong to the compound of their own block, whether it stands above or below them. The source made the active and inactive calls. No cut-off for these calls is given here.

Tests used:
[1] = Activity at synthetic biotin-RNA pseudoknot assessed as increase in -1 ribosomal frameshifting efficiency at 250 uM by dual luciferase assay
Procedure, shortened: (§1)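 Biotin-pseudoknot template ligated into dual luciferase vector (XhoI/SpeI). Coupled transcription/translation in rabbit reticulocyte lysate with compounds at 250 μM in DMSO; DMSO control. Frameshift efficiency from SDS–PAGE band quantification (100 vs 40 kDa, PhosphorImager) or dual luciferase firefly/Renilla ratio, 10 s reads; fold change = efficiency with compound / without; triplicate runs.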

[2] = Activity at synthetic biotin-RNA pseudoknot assessed as increase in -1 ribosomal frameshifting efficiency at 250 uM by rabbit reticulocyte based transcription/translation-coupled assay; procedure, shortened: as §1
[3] = Activity at synthetic biotin-RNA pseudoknot assessed as increase in -1 ribosomal frameshifting efficiency by rabbit reticulocyte based transcription/translation-coupled assay
Procedure, shortened: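 Concentration series 25 nM to 250 μM in rabbit reticulocyte TNT-coupled assay with biotin-pseudoknot template; biotin at 250 μM as comparator. Frameshifting % from SDS–PAGE autoradiogram, frameshift (100 kDa) vs non-frameshift (40 kDa) protein.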

[4] = system: HEK293; assay: Activity at synthetic biotin-RNA pseudoknot assessed as increase in -1 ribosomal frameshifting efficiency in human HEK293 cells at 250 uM by transcription/translation-coupled assay; format: cell-based
Procedure, shortened: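 HEK 293 in DMEM, 10% FBS, 1% pen-strep, seeded to 40% confluence, transfected with biotin-pseudoknot dual luciferase construct (50 ng DNA, JetPEI) for 18 h, then compound in DMSO added for a further 18 h. Passive lysis 30 min at room temperature, protein normalised by Bradford (50 μg), firefly/Renilla luciferase ratio read.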

[5] = system: Pea enation mosaic virus-1; assay: Activity at PEMV RNA pseudoknot assessed as increase in -1 ribosomal frameshifting efficiency at 250 uM by dual luciferase based transcription/translation-coupled assay
Procedure, shortened: (§2)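 Template carries PEMV pseudoknot in place of biotin-pseudoknot in dual luciferase vector. In vitro TNT-coupled transcription/translation in rabbit reticulocyte lysate, compounds in DMSO (DMSO control). Read-out by SDS–PAGE autoradiography, frameshift (100 kDa) vs non-frameshift (40 kDa) products quantified by PhosphorImager, or by dual luciferase (firefly then Renilla, 10 s each, ratio); luciferase values mean of triplicates.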

[6] = system: Pea enation mosaic virus-1; assay: Activity at PEMV RNA pseudoknot assessed as increase in -1 ribosomal frameshifting efficiency at 250 uM by SDS-PAGE based transcription/translation-coupled assay; procedure, shortened: as §2

Structure (SMILES): COC(=O)C(CCCCNC(=O)Nc1cc(F)ccc1F)NS(=O)(=O)c1ccc(C)cc1 (stereo unspecified)
Activity [2]: 13.7% | Activity [1]: 18.1% | Activity [3]: Dose-dependent effect | Activity [4]: 8.05% | Activity [5]: inactive | Activity [6]: 7.6%

Structure (SMILES): CCOC(=O)C(CSCc1ccccc1)NC(=O)Nc1ccc(SC)cc1 (stereo unspecified)
Activity [1]: Active

Structure (SMILES): CCOC(=O)N1CCN(C(=O)Nc2ccccc2SC)CC1
Activity [1]: Active

The remaining lines, values ahead:

Activity [1]: Active
Structure (SMILES): CCOC(=O)c1cccc(NC(=O)N2CCCN2C(=O)c2cccnc2SCCCC#N)c1

Activity [1]: Active
Structure (SMILES): COC(=O)c1cc(NC(=O)NCCSCc2ccccc2)cc(C(=O)OC)c1

Activity [1]: Active
Structure (SMILES): CSc1ccccc1NC(=O)NCC(=O)OCc1ccccc1
